# Source: ChEMBL document CHEMBL1629439, “High-throughput identification of antibacterials against methicillin-resistant Staphylococcus aureus (MRSA) and the transglycosylase” (Bioorg Med Chem, 2010)
# Key:
# [1] = tested on: Staphylococcus aureus; experiment: Antimicrobial activity against oxacillin- and methicillin-resistant Staphylococcus aureus isolate Sa-OXA-R2 after 18 to 24 hrs by alamar blue assay; assay type: functional
# Summary of the method: (§1)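 Broth microdilution per NCCLS standard, Mueller-Hinton broth, 8-point twofold dilutions; exponentially growing cells at 5 10^5 cells/ml with compound, 18–24 h at 37 C; 20% Alamar blue added, fluorescence read; MIC90 taken as lowest concentration preventing at least 90% growth.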
# [2] = tested on: Bacillus subtilis; experiment: Antimicrobial activity against Bacillus subtilis ATCC 23857 after 18 to 24 hrs by alamar blue assay; assay type: functional
# Summary of the method: (§2)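 Broth microdilution per NCCLS in Mueller-Hinton broth, 8-point twofold dilutions, 384-well format. Exponential-phase cells at 5 × 10^5 cells/ml incubated with compound 18–24 h at 37 °C, then 20% Alamar blue added and fluorescence read. MIC90 taken as the lowest concentration preventing at least 90% bacterial growth.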
# [3] = tested on: Escherichia coli; experiment: Antimicrobial activity against Escherichia coli ATCC […] after 18 to 24 hrs by alamar blue assay; assay type: functional; conditions: Escherichia coli; read-out: MIC; summary of the method: as §2
# [4] = tested on: Pseudomonas aeruginosa; experiment: Antimicrobial activity against Pseudomonas aeruginosa ATCC 25619 after 18 to 24 hrs by alamar blue assay; assay type: functional; conditions: Pseudomonas aeruginosa, ATCC 25619; read-out: MIC; summary of the method: as §2
# [5] = tested on: Acinetobacter baumannii; experiment: Antimicrobial activity against Acinetobacter baumannii ATCC 49139 after 18 to 24 hrs by alamar blue assay; assay type: functional; conditions: Acinetobacter baumannii, ATCC 49139; read-out: MIC; summary of the method: as §2
# [6] = tested on: Stenotrophomonas maltophilia; experiment: Antimicrobial activity against Stenotrophomonas maltophilia ATCC 13637 after 18 to 24 hrs by alamar blue assay; assay type: functional; conditions: Stenotrophomonas maltophilia, ATCC 13637; read-out: MIC; summary of the method: as §2
# [7] = tested on: Serratia marcescens; experiment: Antimicrobial activity against Serratia marcescens ATCC 14756 after 18 to 24 hrs by alamar blue assay; assay type: functional; conditions: Serratia marcescens, ATCC 14756; read-out: MIC; summary of the method: as §2
# [8] = tested on: Mycolicibacterium smegmatis; experiment: Antimicrobial activity against Mycobacterium smegmatis BCRC 11565 after 18 to 24 hrs by alamar blue assay; assay type: functional; conditions: Mycolicibacterium smegmatis, BCRC 11565; read-out: MIC; summary of the method: as §2
# [9] = Inhibition of transglycosylase assessed as inhibition of NBD- labelled lipid II polymerization
# Summary of the method: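 100 µM NBD-labelled lipid II incubated 30 min with full-length PBP (EC, SA or Mtb) and 10 ng/µl N-acetylmuramidase in 50 mM Tris-HCl pH 8.0, 10 mM MgCl2, 0.1% Triton X-100, 10% DMSO, 15% MeOH. Supernatant run on anion-exchange HPLC with 20 mM–0.5 M ammonium acetate gradient. Inhibition calculated from substrate peak-area percentage. IC50 determined. S. aureus strains share one SA enzyme.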
# [10] = tested on: Staphylococcus aureus; experiment: Antimicrobial activity against methicillin-resistant Staphylococcus aureus isolate NTUH4722 after 18 to 24 hrs by alamar blue assay; assay type: functional; summary of the method: as §1
# [11] = tested on: Staphylococcus aureus; experiment: Antimicrobial activity against methicillin-resistant Staphylococcus aureus ATCC 33592 after 18 to 24 hrs by alamar blue assay; assay type: functional; conditions: Staphylococcus aureus, ATCC 33592; read-out: MIC; summary of the method: as §1
# [12] = tested on: Staphylococcus aureus; experiment: Antimicrobial activity against Staphylococcus aureus ATCC 29213 after 18 to 24 hrs by alamar blue assay
SMILES,MIC [1] [µg/mL],MIC [2] [µg/mL],MIC [3] [µg/mL],MIC [4] [µg/mL],MIC [5] [µg/mL],MIC [6] [µg/mL],MIC [7] [µg/mL],MIC [8] [µg/mL],IC90 [9] [µM],MIC [10] [µg/mL],MIC [11] [µg/mL],MIC [12] [µg/mL]
O=C(Nc1ccc(Oc2ccc3ccccc3c2Cl)c(Cl)c1)c1cc(Br)cc(Br)c1O,≤ 0.03,< 0.03,8,16,16,16,16,0.5,100,≤ 0.03,≤ 2,≤ 2
O=C(c1ccc(Cl)cc1)c1ccc(NC(=O)c2cc(Br)cc(Br)c2O)cc1Cl,≤ 0.03,< 0.03,8,16,16,16,16,0.5,100,≤ 0.03,4,≤ 2
O=C(Nc1ccc(NS(=O)(=O)c2ccc(Cl)cc2)cc1Cl)c1cc(Cl)ccc1O,≤ 0.03,< 0.03,8,16,16,16,16,0.5,> 100,≤ 0.03,32,16
O=C(Nc1cc(Cl)ccc1Oc1ccc(Br)c2ccccc12)c1cc(Cl)cc(I)c1O,≤ 0.03,< 0.03,8,16,16,16,16,0.5,100,≤ 0.03,4,8
Cc1ccc(C)c(C(=O)c2cc(NC(=O)c3cc(Br)cc(Br)c3O)ccc2Oc2ccc(Cl)cc2)c1,≤ 0.03,< 0.03,8,16,16,16,16,0.5,> 100,≤ 0.03,32,8
O=C(Nc1cc(Cl)cc(C(=O)c2ccc(Cl)cc2)c1Cl)c1cc(Br)cc(Br)c1O,8,< 0.03,8,16,16,16,16,0.5,100,8,2,0.5
O=C(Nc1ccc(Oc2cc3ccccc3cc2Cl)c(Cl)c1)c1cc(Cl)cc(I)c1O,≤ 0.03,< 0.03,8,16,16,16,16,0.5,> 100,≤ 0.03,≤ 2,4
Cc1ccc(C(C)C)c(Oc2ccc(Cl)cc2NC(=O)c2cc(I)cc(I)c2O)c1,≤ 0.03,< 0.03,8,16,16,16,16,0.5,50,≤ 0.03,0.5,4
Cc1ccc(C(C)C)cc1Oc1ccc(Cl)cc1NC(=O)c1cc(Cl)cc(Br)c1O,≤ 0.03,< 0.03,8,16,16,16,16,0.5,50,≤ 0.03,0.5,1
O=C(Nc1cc(Cl)ccc1Oc1cccc2c(Br)cccc12)c1cc(Cl)cc(Br)c1O,≤ 0.03,< 0.03,8,16,16,16,16,0.5,100,≤ 0.03,≤ 2,4
O=C(Nc1cc(Cl)cc(C(=O)c2ccccc2)c1Cl)c1cc(Br)cc(Br)c1O,4,< 0.03,8,16,16,16,16,0.5,100,4,8,1
